Data from ChEMBL document CHEMBL1122501, “Potential antiatherosclerotic agents. 2. (Aralkylamino)- and (alkylamino) benzoic acid analogues of cetaben” (1983).

Experiments:
Rattus norvegicus [1] = experiment: In vivo Triglyceride lowering activity at dose as 0.05 % of the diet.; type: functional
Summary of the method: (§1)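 Male CFE or CD-1 Sprague-Dawley rats, 140-150 g; 8 per control group, 4 per test group. Compound mixed into ground chow (w/w) via MeOH-CHCl3 (1:3) solution, solvent evaporated; controls got solvent-treated chow. Fed ad libitum 5 days, food intake monitored, killed fed and bled. Serum sterols and triglycerides by adapted autoanalyzer methods; mean percent of control, Student's t test.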

Rattus norvegicus [2] = experiment: In vivo triglyceride lowering activity dosed at 0.10 % of the diet; type: functional; summary of the method: as §1
Rattus norvegicus [3] = experiment: In vivo Sterol lowering activity at dose as 0.05 % of the diet.; type: functional; summary of the method: as §1
Rattus norvegicus [4] = experiment: In vivo Sterol lowering activity at dose as 0.10 % of the diet.; type: functional; summary of the method: as §1
Rattus norvegicus [5] = experiment: In vivo Sterol lowering activity at dose as 0.025 % of the diet.; type: functional; summary of the method: as §1
Rattus norvegicus [6] = experiment: In vivo Triglyceride lowering activity at dose as 0.025 % of the diet; type: functional; summary of the method: as §1
[7] = molecular target: T1, Sterol O-acyltransferase 1 (Rattus norvegicus) (UniProt O70536); experiment: In vitro inhibitory activity against acyl coenzyme A:cholesterol acyltransferase (ACAT); design: concentration or dose not given beside the values; conditions: concentration not given here
T1 sequence (whole entry): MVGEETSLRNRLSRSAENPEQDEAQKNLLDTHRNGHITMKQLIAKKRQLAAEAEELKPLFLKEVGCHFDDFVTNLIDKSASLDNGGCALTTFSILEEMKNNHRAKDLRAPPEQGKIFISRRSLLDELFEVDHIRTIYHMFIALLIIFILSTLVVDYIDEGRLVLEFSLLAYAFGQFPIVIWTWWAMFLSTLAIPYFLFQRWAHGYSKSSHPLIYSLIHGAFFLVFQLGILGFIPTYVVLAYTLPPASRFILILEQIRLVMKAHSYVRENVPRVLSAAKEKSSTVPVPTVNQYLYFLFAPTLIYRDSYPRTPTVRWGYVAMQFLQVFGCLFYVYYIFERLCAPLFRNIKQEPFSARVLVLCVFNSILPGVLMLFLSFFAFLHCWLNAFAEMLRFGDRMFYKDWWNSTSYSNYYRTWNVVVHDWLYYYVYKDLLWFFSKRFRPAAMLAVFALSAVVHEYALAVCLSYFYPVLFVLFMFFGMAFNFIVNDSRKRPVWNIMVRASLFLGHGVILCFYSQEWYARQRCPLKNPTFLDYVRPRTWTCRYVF
Summary of the method: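 ACAT enzyme from rat adrenal homogenate in 0.2 M KH2PO4 buffer pH 7.4, 1000g 15 min 5 °C supernatant (microsomal fraction). Supernatant + BSA (50 mg/mL) + compound at final 5.2 μg/mL + buffer preincubated 10 min 37 °C; [14C]oleoyl-CoA (0.4 μCi) added, 30 min 37 °C. Lipids extracted, TLC; cholesteryl ester zone counted. Mean % inhibition vs no-compound control; Student's t test.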

Rattus norvegicus [8] = experiment: In vivo triglyceride lowering activity dosed at 0.05 % of the diet; type: functional; summary of the method: as §1
Rattus norvegicus [9] = experiment: In vivo Triglyceride lowering activity at dose as 0.01 % of the diet; type: functional; summary of the method: as §1
Rattus norvegicus [10] = experiment: In vivo Sterol lowering activity at dose as 0.03 % of the diet; type: functional; summary of the method: as §1
Rattus norvegicus [11] = experiment: In vivo triglyceride lowering activity, dosed at 0.03 % of the diet; type: functional; summary of the method: as §1
Rattus norvegicus [12] = experiment: In vivo sterol lowering activity dosed at 0.10 % of the diet; type: functional; summary of the method: as §1
Rattus norvegicus [13] = experiment: In vivo Sterol lowering activity at dose as 0.01 % of the diet; type: functional; summary of the method: as §1
Rattus norvegicus [14] = experiment: In vivo triglyceride lowering activity, dosed at 0.01 % of the diet.; type: functional; summary of the method: as §1
Rattus norvegicus [15] = experiment: In vivo Triglyceride lowering activity at dose as 0.03 % of the diet.; type: functional; summary of the method: as §1
Rattus norvegicus [16] = experiment: In vivo triglyceride lowering activity, dosed at 0.10 % of the diet.; type: functional; summary of the method: as §1
Rattus norvegicus [17] = experiment: In vivo Sterol lowering activity at dose as 0.05 % of the diet; type: functional; summary of the method: as §1

Structure (SMILES): COc1ccc(CNc2ccc(C(=O)O)cc2)cc1
- Diet (Rattus norvegicus [1]): 76%
- serum triglycerides, percent of control (Rattus norvegicus [2]): 60%
- Diet (Rattus norvegicus [3]): 95%
- serum sterol, percent of control (Rattus norvegicus [4]): 94%
- Diet (Rattus norvegicus [5]): 91%
- Diet (Rattus norvegicus [6]): 69%
- inhibition [7]: 5%

Structure (SMILES): CCOC(=O)c1ccc(NCCCc2ccc(OCc3ccccc3)cc2)cc1
- serum triglycerides, percent of control (Rattus norvegicus [2]): 56%
- Diet (Rattus norvegicus [3]): 86%
- Diet (Rattus norvegicus [4]): 96%
- Diet (Rattus norvegicus [5]): 86%
- Diet (Rattus norvegicus [6]): 56%
- inhibition [7]: 50%
- Diet (Rattus norvegicus [8]): 46%

Structure (SMILES): CCCCCCCCc1ccc(CNc2ccc(C(=O)O)cc2)s1
- serum triglycerides, percent of control (Rattus norvegicus [2]): 70%
- Diet (Rattus norvegicus [9]): 82%
- Diet (Rattus norvegicus [10]): <76%
- serum triglycerides, percent of control (Rattus norvegicus [11]): 70%
- inhibition [7]: 15%
- serum sterol, percent of control (Rattus norvegicus [12]): <72%
- Diet (Rattus norvegicus [13]): 85%

Structure (SMILES): O=C(O)c1ccc(NCCCCCCCCCC/C=C/c2cccs2)cc1
- serum triglycerides, percent of control (Rattus norvegicus [2]): <41%
- Diet (Rattus norvegicus [9]): 69%
- Diet (Rattus norvegicus [10]): <83%
- serum triglycerides, percent of control (Rattus norvegicus [11]): <59%
- inhibition [7]: < 53%
- serum sterol, percent of control (Rattus norvegicus [12]): <73%
- Diet (Rattus norvegicus [13]): <84%

Structure (SMILES): CCOC(=O)c1ccc(NCc2ccc(OC)cc2)cc1
- serum triglycerides, percent of control (Rattus norvegicus [2]): 48%
- Diet (Rattus norvegicus [3]): 92%
- serum sterol, percent of control (Rattus norvegicus [4]): 94%
- Diet (Rattus norvegicus [5]): 95%
- Diet (Rattus norvegicus [6]): 73%
- inhibition [7]: 49%
- Diet (Rattus norvegicus [8]): 62%

Structure (SMILES): C=CCCCCCCCC/C=C/CCCNc1ccc(C(=O)[O-])cc1.[Na+]
- serum triglycerides, percent of control (Rattus norvegicus [2]): 87%
- Diet (Rattus norvegicus [10]): 92%
- Diet (Rattus norvegicus [6]): 106%
- Diet (Rattus norvegicus [8]): 90%
- serum sterol, percent of control (Rattus norvegicus [12]): 86%
- Diet (Rattus norvegicus [13]): 88%

Structure (SMILES): CCOC(=O)c1ccc(NCCCc2ccc(F)cc2)cc1
- Diet (Rattus norvegicus [10]): 78%
- inhibition [7]: 25%
- Diet (Rattus norvegicus [14]): 90%
- Diet (Rattus norvegicus [15]): 71%
- Diet (Rattus norvegicus [16]): 68%
- serum sterol, percent of control (Rattus norvegicus [12]): 81%
- Diet (Rattus norvegicus [13]): 83%

Structure (SMILES): CCCCCCCCc1ccc(CNc2ccc(C(=O)OCC)cc2)s1
- serum triglycerides, percent of control (Rattus norvegicus [2]): <61%
- Diet (Rattus norvegicus [9]): 100%
- Diet (Rattus norvegicus [10]): 90%
- serum triglycerides, percent of control (Rattus norvegicus [11]): <59%
- inhibition [7]: < 32%
- serum sterol, percent of control (Rattus norvegicus [12]): 82%
- Diet (Rattus norvegicus [13]): 97%

Structure (SMILES): CCOC(=O)c1ccc(NCCCCCCCCCCCn2ccnc2)cc1
- serum triglycerides, percent of control (Rattus norvegicus [2]): <57%
- Diet (Rattus norvegicus [9]): 78%
- Diet (Rattus norvegicus [10]): 100%
- serum triglycerides, percent of control (Rattus norvegicus [11]): 92%
- inhibition [7]: < 72%
- serum sterol, percent of control (Rattus norvegicus [12]): 89%
- Diet (Rattus norvegicus [13]): 89%

Structure (SMILES): CCOC(=O)c1ccc(NC/C=C/c2ccccc2)cc1
- serum triglycerides, percent of control (Rattus norvegicus [2]): 60%
- Diet (Rattus norvegicus [3]): 86%
- Diet (Rattus norvegicus [5]): 92%
- Diet (Rattus norvegicus [6]): 73%
- Diet (Rattus norvegicus [8]): 58%
- serum sterol, percent of control (Rattus norvegicus [12]): 84%

Structure (SMILES): O=C(O)c1ccc(NCCCc2ccc(OCc3ccccc3)cc2)cc1
- serum triglycerides, percent of control (Rattus norvegicus [2]): 60%
- Diet (Rattus norvegicus [3]): 96%
- serum sterol, percent of control (Rattus norvegicus [4]): 93%
- Diet (Rattus norvegicus [5]): 90%
- Diet (Rattus norvegicus [6]): 67%
- inhibition [7]: 2%
- Diet (Rattus norvegicus [8]): 69%

Structure (SMILES): O=C(O)c1ccc(NCCc2ccccc2)cc1
- Diet (Rattus norvegicus [1]): 70%
- serum triglycerides, percent of control (Rattus norvegicus [2]): 48%
- Diet (Rattus norvegicus [3]): 84%
- Diet (Rattus norvegicus [5]): 90%
- Diet (Rattus norvegicus [6]): 64%
- inhibition [7]: 9%
- serum sterol, percent of control (Rattus norvegicus [12]): 88%

Structure (SMILES): CCCCCCCCc1ccc(CCCNc2ccc(C(=O)O)cc2)s1
- serum triglycerides, percent of control (Rattus norvegicus [2]): <57%
- Diet (Rattus norvegicus [9]): 76%
- Diet (Rattus norvegicus [10]): <92%
- serum triglycerides, percent of control (Rattus norvegicus [11]): 72%
- inhibition [7]: < 27%
- serum sterol, percent of control (Rattus norvegicus [12]): <78%
- Diet (Rattus norvegicus [13]): 88%

Structure (SMILES): O=C(O)c1ccc(NCCc2ccc(F)cc2)cc1
- serum triglycerides, percent of control (Rattus norvegicus [2]): 54%
- Diet (Rattus norvegicus [3]): 86%
- serum sterol, percent of control (Rattus norvegicus [4]): 91%
- Diet (Rattus norvegicus [5]): 104%
- Diet (Rattus norvegicus [6]): 72%
- inhibition [7]: 0%
- Diet (Rattus norvegicus [8]): 50%

Structure (SMILES): O=C(O)c1ccc(NCc2ccc(-c3ccccc3)cc2)cc1
- serum triglycerides, percent of control (Rattus norvegicus [2]): 42%
- Diet (Rattus norvegicus [3]): 98%
- serum sterol, percent of control (Rattus norvegicus [4]): 90%
- Diet (Rattus norvegicus [5]): 98%
- Diet (Rattus norvegicus [6]): 61%
- inhibition [7]: 7%
- Diet (Rattus norvegicus [8]): 70%

Structure (SMILES): CCOC(=O)c1ccc(NCCCc2ccccc2OC)cc1
- Diet (Rattus norvegicus [1]): 66%
- Diet (Rattus norvegicus [3]): 107%
- serum sterol, percent of control (Rattus norvegicus [4]): 107%
- Diet (Rattus norvegicus [5]): 96%
- Diet (Rattus norvegicus [6]): 61%
- inhibition [7]: 64%
- Diet (Rattus norvegicus [16]): 74%

Structure (SMILES): Cl.O=C(O)c1ccc(NCCCCCCCCCCCn2ccnc2)cc1
- serum triglycerides, percent of control (Rattus norvegicus [2]): <47%
- Diet (Rattus norvegicus [9]): 74%
- Diet (Rattus norvegicus [10]): 99%
- serum triglycerides, percent of control (Rattus norvegicus [11]): <48%
- inhibition [7]: 22%
- serum sterol, percent of control (Rattus norvegicus [12]): 113%
- Diet (Rattus norvegicus [13]): 95%

Structure (SMILES): CCOC(=O)c1ccc(NCCCCCCCCCCc2ccccc2)cc1
- serum triglycerides, percent of control (Rattus norvegicus [2]): <77%
- Diet (Rattus norvegicus [9]): 77%
- Diet (Rattus norvegicus [10]): <84%
- serum triglycerides, percent of control (Rattus norvegicus [11]): <58%
- inhibition [7]: < 63%
- serum sterol, percent of control (Rattus norvegicus [12]): <89%
- Diet (Rattus norvegicus [13]): 100%

Structure (SMILES): CCCCCCCCCCCc1nc(CNc2ccc(C(=O)O)cc2)c[nH]1.Cl
- serum triglycerides, percent of control (Rattus norvegicus [2]): <70%
- Diet (Rattus norvegicus [9]): 79%
- Diet (Rattus norvegicus [10]): 93%
- serum triglycerides, percent of control (Rattus norvegicus [11]): <71%
- inhibition [7]: 19%
- serum sterol, percent of control (Rattus norvegicus [12]): 100%
- Diet (Rattus norvegicus [13]): 99%

Structure (SMILES): O=C(O)c1ccc(NCCc2ccc(OCc3ccccc3)cc2)cc1
- Diet (Rattus norvegicus [1]): 81%
- Diet (Rattus norvegicus [3]): 103%
- Diet (Rattus norvegicus [4]): 86%
- Diet (Rattus norvegicus [5]): 100%
- Diet (Rattus norvegicus [6]): 70%
- inhibition [7]: 18%
- Diet (Rattus norvegicus [16]): 84%

Structure (SMILES): CCOC(=O)c1ccc(NCCCc2ccccc2)cc1
- serum triglycerides, percent of control (Rattus norvegicus [2]): 57%
- Diet (Rattus norvegicus [5]): 94%
- Diet (Rattus norvegicus [6]): 77%
- inhibition [7]: 61%
- Diet (Rattus norvegicus [8]): 56%
- serum sterol, percent of control (Rattus norvegicus [12]): 79%
- Diet (Rattus norvegicus [17]): 77%

Structure (SMILES): C=C(CCCCCCCCCC)CCCCCNc1ccc(C(=O)O)cc1
- serum triglycerides, percent of control (Rattus norvegicus [2]): <30%
- Diet (Rattus norvegicus [9]): <65%
- Diet (Rattus norvegicus [10]): <85%
- serum triglycerides, percent of control (Rattus norvegicus [11]): <64%
- inhibition [7]: < 71%
- serum sterol, percent of control (Rattus norvegicus [12]): <53%
- Diet (Rattus norvegicus [13]): <81%
